Results pooled from the literature.
Target: Serine/threonine-protein kinase pim-3 (PIM3, Homo sapiens, UniProt Q86V86)

The inhibition of CC/C(=N\NC(=O)NCc1cccc(O)c1)c1ccc(O)c(C)c1O is reported as 4.6% (enzyme activity, inhibitor; 0.1 µM).
Cn1c2c(c3ccc(Cl)c(Cl)c31)C(C#N)C1(CCNCC1)NC2=O (racemic) gave a ΔTm of over 8 °C (thermal stability, DSF; 10 µM).
CS(=O)(=O)Nc1cccc(-c2csc(NC(=O)CSc3nc4nccnc4c(=O)n3CCc3ccccc3)n2)c1 has an inhibition of 1% (enzyme activity, inhibitor; 10 µM).
The remaining activity of CCN(CC)c1ccc(C2=NNC(=O)CC2C)cc1[N+](=O)[O-] (stereo not drawn) is reported as 96% (enzyme activity, inhibitor; 10 µM).
Cc1ccc(Nc2nccc(N(C)c3ccc4c(C)n(C)nc4c3)n2)cc1S(N)(=O)=O gave a remaining activity of 81.6% (enzyme activity, inhibitor; 0.5 µM).
O=C(Nc1cnn(-c2csc(C(=O)NC3COC3)c2)c1)Nc1ccccc1Cl has a remaining activity of 61.2% (enzyme activity, inhibitor; 5 µM).
For Cc1cc(-n2nc(Cc3cc(F)cc(C(F)(F)F)c3)nc2C)ccc1C(N)=O, the remaining binding was 100% (cell-free assay, competition with immobilised ligand; 1 µM).
The remaining signal of O=C1NC(=O)c2cc(Nc3ccc(F)cc3)c(Nc3ccc(F)cc3)cc21 is reported as 105% (cell-free assay; 0.5 µM).
With CC(C)(C)c1nc(-c2cccc(NS(=O)(=O)c3c(F)cccc3F)c2F)c(-c2ccnc(N)n2)s1 the remaining activity was 100% (enzyme activity, inhibitor, radiometric; 1 µM).
With O=C(O)[C@@H]1[C@@H](Cn2nnc3ccccc3c2=O)CC[C@H]1C(=O)c1ccc(OCCC2CCOCC2)cc1 the remaining binding was 84% (cell-free assay, competition with immobilised ligand; 1 µM).
The remaining activity of COc1cc(Nc2cnc(C#N)c(O[C@H](C)CN(C)C)n2)ncc1-c1cnn(C)c1 is reported as 58% (enzyme activity, inhibitor, radiometric; 1 µM).
The remaining activity of FC(F)c1nc2ccccc2n1-c1nc(N2CCOCC2)nc(N2CCOCC2)n1 is reported as 76% (enzyme activity, inhibitor; 10 µM).
For COc1cc(Nc2c(C#N)cnc3cc(OCCCN4CCN(C)CC4)c(OC)cc23)c(Cl)cc1Cl, the remaining signal was 97.7% (cell-free assay; 0.5 µM).
The inhibition of CNC(=O)c1cc(Oc2ccc(NC(=O)Nc3ccc(Cl)c(C(F)(F)F)c3)cc2)ccn1 is reported as -16% (enzyme activity, inhibitor; 10 µM).
Cc1ccc(C(=O)Nc2ccc(CN3CCN(C)CC3)c(C(F)(F)F)c2)cc1C#Cc1cnc2cccnn12 gave a remaining activity of 100% (enzyme activity, inhibitor; 23.5 nM).
The remaining binding of Cc1noc([C@H]2C[C@@H](c3ccc(C(F)(F)F)cc3)CN(C(=O)N3CCS(=O)(=O)C3)C2)n1 is reported as 91% (cell-free assay, competition with immobilised ligand; 1 µM).
For CN(c1ncccc1CNc1nc(Nc2ccc3c(c2)CC(=O)N3)ncc1C(F)(F)F)S(C)(=O)=O, the inhibition was 21.2% (enzyme activity, inhibitor; 1 µM).
For CS(=O)(=O)NCC[C@H](NC(=O)c1cncc2c1cnn2-c1ccc(F)cc1)c1ccnc(S(C)(=O)=O)c1, the remaining binding was 100% (cell-free assay, competition with immobilised ligand; 1 µM).
Cc1sc(C(=O)NC2COC2)cc1-n1cc(NC(=O)Nc2c(F)cccc2Cl)cn1 gave a remaining activity of 129% (enzyme activity, inhibitor; 10 µM).
The remaining binding of Cc1cc(C)c(-n2ccn3nc(-c4cccnc4)cc23)cc1NC(=O)c1cc(C#N)cc(S(F)(F)(F)(F)F)c1 is reported as 83.1% (cell-free assay, competition with immobilised ligand; 0.1 µM).
For Oc1cccc(-c2nc(N3CCOCC3)c3oc4ncccc4c3n2)c1, the remaining activity was 41% (enzyme activity, inhibitor; 10 µM).
CC(=O)N1CCC(c2ccc(C(=O)NC3=NCCN3)cc2C(F)(F)F)CC1 gave a remaining binding of 100% (cell-free assay, competition with immobilised ligand; 1 µM).
CCCS(=O)(=O)Nc1ccc(F)c(C(=O)c2c[nH]c3ncc(-c4ccc(Cl)cc4)cc23)c1F has an inhibition of under 10% (enzyme activity, inhibitor; 1 µM).
CC(=O)C1=C(C)N(c2cccc(C(F)(F)F)c2)C(=O)N[C@@H]1c1ccc(C#N)nc1 has a remaining binding of 100% (cell-free assay, competition with immobilised ligand; 1 µM).
Cc1ccc(NC(=O)c2ccc(C)c(C(F)(F)F)c2)cc1C#Cc1nn(C2CCC(O)CC2)c2ncnc(N)c12 (stereo not drawn) gave a remaining signal of 99% (cell-free assay; 10 µM).
With CC1=C(C#N)C(c2ccc3c(c2)c(NC(=O)c2ccccc2C)nn3C)C(C#N)=C(C)N1 the remaining binding was 100% (cell-free assay, competition with immobilised ligand; 1 µM).
The remaining activity of Nc1nc(NC2CCCCC2)sc1C(=O)c1ccccc1 is reported as 69% (enzyme activity, inhibitor; 10 µM).
